Measured values as given in ChEMBL document CHEMBL1821604, “Anticancer activity and cDNA microarray studies of a (RS)-1,2,3,5-tetrahydro-4,1-benzoxazepine-3-yl]-6-chloro-9H-purine, and an acyclic (RS)-O,N-acetalic 6-chloro-7H-purine” (Eur J Med Chem, 2011).

How the values were obtained:
HT-29 [1] = assay: Down regulation of TRPA1 gene expression in human HT-29 cells at IC50 after 48 hrs by cDNA microarray technique relative to control; type: functional
[2] = Cytotoxicity against rat IEC-6 cells after 6 days by SRB colorimetric assay; type: cell-based; conditions: IEC-6, 144 h
HT-29 [3] = assay: Down regulation of FUT9 gene expression in human HT-29 cells at IC50 after 48 hrs by cDNA microarray technique relative to control; type: functional
Outline: (§1)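 Cells (8 × 10⁶) were cultured in DMEM with 10% heat-inactivated FBS at 37 °C under 5% CO₂. They were exposed for 48 h to compound at its IC₅₀, with DMSO-treated parallel cultures as controls (final DMSO ≤0.1% v/v). Total RNA was isolated by trizol/chloroform phase separation, RNeasy column cleanup and on-column DNase, then quantified by OD260/OD280. Expression was profiled by cDNA microarray relative to control.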

MCF7 [4] = assay: Induction of apoptosis in human MCF7 cells assessed early apoptotic cells at IC50 after 48 hrs using annexin V-FITC staining by flow cytometry; type: functional
Outline: (§2)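 Cells exposed 48 h to the compound at its IC₅₀ concentration, with 0.5% DMSO-only cells as control. Stained with annexin V-FITC plus propidium iodide, then flow cytometry. Gating: annexin+/PI− = early apoptotic; annexin+/PI+ = late apoptotic; PI only = dead/necrotic; double-negative = viable.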

HT-29 [5] = assay: Down regulation of NBEA gene expression in human HT-29 cells at IC50 after 48 hrs by cDNA microarray technique relative to control; type: functional
MCF7 [6] = assay: Down regulation of GBP1 gene expression in human MCF7 cells at IC50 after 48 hrs by cDNA microarray technique relative to control; type: functional; outline: as §1
MCF7 [7] = assay: Upregulation of SPACA3 gene expression in human MCF7 cells at IC50 after 48 hrs by cDNA microarray technique relative to control; type: functional
MCF7 [8] = assay: Induction of apoptosis in human MCF7 cells assessed viable cells at IC50 after 48 hrs using annexin V-FITC staining by flow cytometry; type: functional; outline: as §2
HT-29 [9] = assay: Cell cycle arrest in human HT-29 cells assessed as accumulation at S phase at IC50 after 48 hrs using […] propidium iodide staining based FACS analysis; type: functional
MCF7 [10] = assay: Induction of apoptosis in human MCF7 cells assessed necrotic cells at IC50 after 48 hrs using annexin V-FITC staining by flow cytometry; type: functional; outline: as §2
MCF7 [11] = assay: Cell cycle arrest in human MCF7 cells assessed as accumulation at G0/G1 phase at IC50 after 48 hrs using annexin V-FITC and propidium iodide staining based FACS analysis; type: functional
HT-29 [12] = assay: Down regulation of FLJ10786 gene expression in human HT-29 cells at IC50 after 48 hrs by cDNA microarray technique relative to control; type: functional; outline: as §1
MCF7 [13] = assay: Induction of apoptosis in human MCF7 cells assessed late apoptotic cells at IC50 after 48 hrs using annexin V-FITC staining by flow cytometry; type: functional; outline: as §2
HT-29 [14] = assay: Induction of apoptosis in human HT-29 cells assessed viable cells at IC50 after 48 hrs using annexin V-FITC staining by flow cytometry; type: functional; outline: as §2
MCF7 [15] = assay: Down regulation of C1orf131 gene expression in human MCF7 cells at IC50 after 48 hrs by cDNA microarray technique relative to control; type: functional
Outline: (§3)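 8 × 10⁶ cells exposed 48 h to compound at its IC50 concentration; total RNA isolated with trizol/chloroform and RNeasy columns including on-column DNase step; RNA quantified by OD 260/280; DMSO-treated cultures as control.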

HT-29 [16] = assay: Down regulation of TCP10 gene expression in human HT-29 cells at IC50 after 48 hrs by cDNA microarray technique relative to control; type: functional
HT-29 [17] = assay: Induction of apoptosis in human HT-29 cells assessed late apoptotic cells at IC50 after 48 hrs using annexin V-FITC staining by flow cytometry; type: functional; outline: as §2
MCF7 [18] = assay: Upregulation of MGC2474 gene expression in human MCF7 cells at IC50 after 48 hrs by cDNA microarray technique relative to control; type: functional
HT-29 [19] = assay: Induction of apoptosis in human HT-29 cells assessed necrotic cells at IC50 after 48 hrs using annexin V-FITC staining by flow cytometry; type: functional; outline: as §2
HT-29 [20] = assay: Cell cycle arrest in human HT-29 cells assessed as accumulation at G0/G1 phase at IC50 after 48 hrs using […] propidium iodide staining based FACS analysis; type: functional
MCF7 [21] = assay: Down regulation of BDKRB1 gene expression in human MCF7 cells at IC50 after 48 hrs by cDNA microarray technique relative to control; type: functional; outline: as §3
MCF-10A = assay: Cytotoxicity against human MCF10A cells after 6 days by SRB colorimetric assay; type: cell-based; conditions: 144 h
HT-29 [22] = assay: Induction of apoptosis in human HT-29 cells assessed early apoptotic cells at IC50 after 48 hrs using annexin V-FITC staining by flow cytometry; type: functional; outline: as §2
HT-29 [23] = assay: Cell cycle arrest in human HT-29 cells assessed as accumulation at G2/M phase at IC50 after 48 hrs using […] propidium iodide staining based FACS analysis; type: functional
MCF7 [24] = assay: Upregulation of SMARCA1 gene expression in human MCF7 cells at IC50 after 48 hrs by cDNA microarray technique relative to control; type: functional
HT-29 [25] = assay: Cytotoxicity against human HT-29 cells after 6 days by SRB colorimetric assay; type: functional, cell-based; conditions: HT-29, 144 h
MCF7 [26] = assay: Cell cycle arrest in human MCF7 cells assessed as accumulation at G2/M phase at IC50 after 48 hrs using annexin V-FITC and propidium iodide staining based FACS analysis; type: functional
[27] = Therapeutic index, ratio of IC50 for human MCF10A cells to IC50 for human MCF7 cells; type: cell-based; conditions: MCF10A cells (normal) versus MCF7 cells (cancer), read-out: Ratio IC50
Outline: (§4)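 Each cell line grown in DMEM with 10% FBS, 37 °C, 5% CO₂. Cells seeded and allowed 24 h, then drug added in medium (≤0.1% v/v DMSO). Medium and drug renewed at day 3, cells kept 3 more days. Sulforhodamine-B read at 492 nm. IC₅₀ taken from semilog dose-response curves by linear interpolation, triplicate wells, at least twice. Index = IC₅₀ normal line / IC₅₀ cancer line.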

[28] = Therapeutic index, ratio of IC50 for rat IEC-6 cells to IC50 for human HT-29 cells; type: cell-based; conditions: IEC-6 cells (normal) versus HT-29 cells (cancer), read-out: Ratio IC50; outline: as §4
MCF7 [29] = assay: Cell cycle arrest in human MCF7 cells assessed as accumulation at S phase at IC50 after 48 hrs using annexin V-FITC and propidium iodide staining based FACS analysis; type: functional
HT-29 [30] = assay: Down regulation of DRD5 gene expression in human HT-29 cells at IC50 after 48 hrs by cDNA microarray technique relative to control; type: functional; outline: as §1
HT-29 [31] = assay: Down regulation of DNAJC7 gene expression in human HT-29 cells at IC50 after 48 hrs by cDNA microarray technique relative to control; type: functional; outline: as §1
HT-29 [32] = assay: Down regulation of TNPO1 gene expression in human HT-29 cells at IC50 after 48 hrs by cDNA microarray technique relative to control; type: functional
MCF7 [33] = assay: Down regulation of BIVM gene expression in human MCF7 cells at IC50 after 48 hrs by cDNA microarray technique relative to control; type: functional; outline: as §3

SMILES: COC(CN(c1ccccc1CO)S(=O)(=O)c1ccccc1[N+](=O)[O-])n1cnc2ncnc(Cl)c21 (racemic)
- fold change (FC) (HT-29 [1]): -3.22
- IC50 [2]: 12.1 µM
- fold change (FC) (HT-29 [3]): -2.25
- Activity (MCF7 [4]): 6.36%
- fold change (FC) (HT-29 [5]): -2.89
- fold change (FC) (MCF7 [6]): -2.01
- fold change (FC) (MCF7 [7]): 2.21
- Activity (MCF7 [8]): 20.36%
- Activity (HT-29 [9]): 10.5%
- Activity (MCF7 [10]): 24.79%
- Activity (MCF7 [11]): 65.09%
- fold change (FC) (HT-29 [12]): -2.04
- Activity (MCF7 [13]): 48.49%
- Activity (HT-29 [14]): 54.93%
- fold change (FC) (MCF7 [15]): -2.26
- fold change (FC) (HT-29 [16]): -2.75
- Activity (HT-29 [17]): 15.64%
- fold change (FC) (MCF7 [18]): 2.23
- Activity (HT-29 [19]): 8.33%
- Activity (HT-29 [20]): 71.58%
- fold change (FC) (MCF7 [21]): -2.48
- IC50 (MCF-10A): 6.23 µM
- Activity (HT-29 [22]): 21.1%
- Activity (HT-29 [23]): 12.7%
- fold change (FC) (MCF7 [24]): 2.91
- IC50 (HT-29 [25]): 3.28 µM
- Activity (MCF7 [26]): 10.98%
- selectivity ratio [27]: 1.92
- selectivity ratio [28]: 3.69
- Activity (MCF7 [29]): 23.94%

SMILES: O=C(OCC1c2ccccc2-c2ccccc21)N1CC(n2cnc3c(Cl)ncnc32)OCc2ccccc21 (racemic)
- IC50 [2]: 10.1 µM
- Activity (MCF7 [4]): 7.27%
- fold change (FC) (MCF7 [6]): -2.02
- fold change (FC) (HT-29 [30]): -2.3
- Activity (MCF7 [8]): 5.07%
- fold change (FC) (HT-29 [31]): -2.2
- Activity (HT-29 [9]): 14.7%
- Activity (MCF7 [10]): 14.85%
- Activity (MCF7 [11]): 64.39%
- Activity (MCF7 [13]): 72.81%
- Activity (HT-29 [14]): 59.69%
- fold change (FC) (HT-29 [32]): -2.5
- Activity (HT-29 [17]): 13.63%
- Activity (HT-29 [19]): 8.61%
- Activity (HT-29 [20]): 74.68%
- IC50 (MCF-10A): 2.14 µM
- Activity (HT-29 [22]): 18.07%
- Activity (HT-29 [23]): 14.9%
- fold change (FC) (MCF7 [33]): -2.05
- IC50 (HT-29 [25]): 3.38 µM
- Activity (MCF7 [26]): 13.18%
- selectivity ratio [27]: 3.19
- selectivity ratio [28]: 2.99
- Activity (MCF7 [29]): 22.43%
